# From PubChem BioAssay AID504383 (The Scripps Research Institute Molecular Screening Center, 2011)
# In all, about 2,500 compounds went through this assay and about 1,200 (48%) were called active.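 How the source made its calls: active means mean activation above the low control average plus 3 SD, as set in the primary screen (cut at about 12% in these data); inactive means the rest.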 The set was probably picked from earlier hits. This is one part of the list.
# Biological target: Troponin I, cardiac muscle (Homo sapiens) + Troponin T, cardiac muscle (Homo sapiens) + Troponin C, slow skeletal and cardiac muscles (Homo sapiens) (UniProt P19429+P45379+P63316)
# Assay: calcium sensitizers of cardiac thin filaments – biochemical, IANBD-TnC fluorescence, triplicate, confirmation (AID 504383);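 further: 0% = DMSO at 0.472 mM calcium and 100% = DMSO at 2.9 mM calcium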
# Conditions: IANBD-labeled cardiac RTF, Ca2+ sensitivity fluorescence; at 7.2 µM; active compounds read high; scaled from EC20 to saturating calcium; tested at EC20 calcium, 0.472 mM
# Summary of the method: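 Material: labelled regulated thin filaments; Reagent: 0.472 mM calcium; Incubation: 15 min compound incubation with filaments at 25 °C; Detection: filament fluorescence intensity; Evaluation: fluorescence increase normalised to calcium controls; Benchmarks: low control EC20 calcium, high control EC100 calcium.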
row,Structure (SMILES),activation
1,CCCn1c(N2CCN(CC(=O)c3c[nH]c4ccccc34)CC2)nc2c1c(=O)[nH]c(=O)n2C,8.31% (inactive)
2,C=CCNc1sc(C(=O)c2ccc(Br)s2)c(N)c1C#N,98% (active)
3,CCN(CC)c1ccc(/C=c2\sc3nc4ccccc4n3c2=O)c(O)c1,41.3% (active)
4,Cc1nnc(NC(=O)CSc2ncnc3c2cnn3-c2ccccc2C)s1,14% (active)
5,COc1cc(/C=C(\C#N)C(=O)c2c[nH]c3ccccc23)cc(OC)c1O,5.75% (inactive)
6,CCN(CC)c1ccc(/C=c2\sc3nnc(-c4ccccc4Cl)n3c2=O)cc1,72.8% (active)
7,CCOc1ccc(N(C(=O)CNC(=O)c2ccco2)C(C(=O)NC2CCCC2)c2ccncc2)cc1 (stereo not drawn),9.24% (inactive)
8,O=C(c1ccc([N+](=O)[O-])cc1[N+](=O)[O-])n1cnc2ccccc21,-1.33% (inactive)
9,O=C1CCc2cc(S(=O)(=O)NC3CCCCC3)ccc2N1,12.4% (active)
10,N#C/C(=C/c1ccc(N2CCCCCC2)o1)c1ccc(Cl)cc1,38.8% (active)
11,COc1ccc(-c2cc3ncc(-c4ccccc4)c(N)n3n2)cc1,15.2% (active)
12,CC1CC(C)CN(S(=O)(=O)N2CCCC(C(=O)NC3CCCCC3)C2)C1 (stereo not drawn),219% (active)
13,O=C(CN1CCc2ccccc2C1)Nc1cc(S(=O)(=O)N2CCOCC2)ccc1N1CCOCC1,8.9% (inactive)
14,Cc1cc(-c2ccccc2C(=O)NC2CCCCC2)on1,6.39% (inactive)
15,Cc1cccc(N2C(=O)c3cccc4c(N)ccc(c34)C2=O)c1,0.54% (inactive)
16,COc1ccccc1C(=O)n1nc(-c2ccccc2)nc1N,4.84% (inactive)
17,COC(=O)[C@@H]1C[C@@]2(O)[C@H](O)[C@H](O)[C@H](O)C[C@H]2N1C/C=C/c1ccccc1,6.57% (inactive)
18,CC(C)C(=O)COc1c2occc2cc2ccc(=O)oc12,1.65% (inactive)
19,CCN(c1ccccc1)S(=O)(=O)c1ccc(OC)c(NC(=O)Cn2cnc3c2c(=O)n(C)c(=O)n3C)c1,18.8% (active)
20,N#C/C(=C\c1c[nH]c2ccccc12)C(=O)Nc1ncc(Cc2ccc(Cl)cc2Cl)s1,30.3% (active)

row,Structure (SMILES),activation
1,CCC(C(=O)O)N1C(=O)/C(=C/c2cccn2C)SC1=S (stereo not drawn),52.1% (active)
2,COC(=O)CCC(=O)OC1(C)C(=O)C2=CN(Cc3ccc(OC)cc3)C(c3ccc(OC)cc3)=CC2=C(Br)C1=O (stereo not drawn),6% (inactive)
3,CN(C)CCOc1ccccc1C(C)(C)C,4.26% (inactive)
4,C=CCN1C=CC(=CC=C(C#N)C#N)C=C1,668% (active)
5,O=C/C(=C\Nc1ccc(S(=O)(=O)CCO)cc1)c1nc2cc(Cl)ccc2o1,65% (active)
6,CC[n+]1c(/C=C/C=C/N(C(C)=O)c2ccccc2)sc2ccccc21,135% (active)
7,Cc1c(C=O)c2ccccn2c1C(=O)c1cccs1,6.64% (inactive)
8,Cc1cc(C)c(C#N)c(SCc2nnc(-c3ccccc3)o2)n1,50.8% (active)
9,CCOC(=O)N1CCC(NC(=O)c2cnn3c2NC(c2ccco2)CC3C(F)(F)F)CC1 (stereo not drawn),18% (active)
10,Nc1ccc2c3c(cccc13)CC2,6.56% (inactive)
11,N#C/C(=C\c1ccc(-c2ccccc2C(=O)O)o1)c1nc2ccccc2[nH]1,14.2% (active)
12,C/C(=N\Nc1ccc([N+](=O)[O-])cc1[N+](=O)[O-])c1cccnc1,17% (active)
13,O=C1S/C(=C\c2ccc(N3CCOCC3)o2)C(=O)N1Cc1ccc(F)cc1,3.92% (inactive)
14,CC(C)(C)C1(O)CC(C(F)(F)F)=NN1C(=O)CCCc1ccccc1 (stereo not drawn),3.64% (inactive)
15,Cc1ccc(-c2ccc(CO)o2)cc1N,92.6% (active)
16,N#Cc1cccc(NC(=S)Nc2ccccc2)c1,6.24% (inactive)
17,CC1=NN(C(=O)c2ccc(Cn3ccc([N+](=O)[O-])n3)cc2)C(O)(C(F)(F)F)C1 (stereo not drawn),18.8% (active)
18,COC(=O)c1cc(NC(=O)c2ccccc2)c(=O)oc1C/C=N\OCc1ccc(Cl)cc1Cl,3.6% (inactive)
19,COc1ccc2[nH]c3c(c2c1)CCNC3c1ccc([N+](=O)[O-])o1 (stereo not drawn),2.79% (inactive)
20,CCOC(=O)NC1(C(F)(F)F)C(=O)NC(C)=C1C(=O)OC (stereo not drawn),19.8% (active)

row,Structure (SMILES),activation
1,CC(C)CC1=NN2C(=N)/C(=C\c3coc4ccccc4c3=O)C(=O)N=C2S1,13.7% (active)
2,c1ccc2c(c1)CCCN2Cc1nnc2n1CCCCC2,92% (active)
3,CCn1nc(-c2ccccc2)c2nc3ccccc3nc21,26.2% (active)
4,C[C@@H]1C=C(C(=O)N2CCOCC2)O[C@H](OCc2ccc(CO)cc2)C1,6.41% (inactive)
5,CN1CCN(C(=O)c2cc3ccccc3[nH]2)CC1,6.99% (inactive)
6,COc1ccc2c(Cl)c(C(=O)N/N=C3\CCCC(=O)C3)sc2c1,47.6% (active)
7,C[C@H]1CN([C@@H](C)CO)C(=O)c2cccc(NC(=O)c3nc4ccccc4s3)c2O[C@H]1CN(C)C(=O)Nc1ccc(F)cc1,12.9% (active)
8,CN(C)c1ccc(/C=C/C(=O)c2cccc(Br)c2)cc1,9.43% (inactive)
9,COc1ccc(OC)c2[nH]c(=O)c(CCNS(=O)(=O)c3ccc(Cl)cc3)cc12,1.64% (inactive)
10,CCCN1CC=C2C(C#N)=C(N)C(C#N)(C#N)C(c3cccc(OC)c3OC)C2C1 (stereo not drawn),0.08% (inactive)
11,Cc1ccc(N/C=C2/Sc3ccccc3NC2=O)cc1,9.19% (inactive)
12,COc1ccc(/C=C2\SC(c3ccc(C)cc3)=NC2=O)cc1OC,12.9% (active)
13,Brc1ccc(-c2noc(-c3ccccn3)n2)o1,5.39% (inactive)
14,CS/C(=N\S(=O)(=O)c1cccs1)Nc1cccc(Cl)c1C,61.5% (active)
15,COc1cc(/C=C(\C#N)c2nc3ccccc3o2)ccc1O,3.75% (inactive)
16,Cc1c(C)c2c(OCC(=O)N3CCC(O)CC3)cc3c(c2oc1=O)CCC(C)(C)O3,3.89% (inactive)
17,Cc1c(C2Nc3ccccc3NC3=C2C(=O)CC(C)(C)C3)cnn1C (stereo not drawn),4.72% (inactive)
18,O=C(N/N=C/c1ccc2c(c1)OCO2)/C(=C/c1ccc2c(c1)OCO2)NC(=O)c1ccccc1,11.7% (active)
